# This is a sample that favours compounds with a hit; in the whole collection about 2.7% have one here.
# FGF22 binding – FGF22 (human) thermal shift binding; 1.5% of 340,000 active; recombinant FGF22 thermal shift, SYPRO orange fluorescence; percent of sucrose octasulfate shift, DMSO zero; activity (Tm shift, normalised), % at 9.99 µM; AID 651658;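 active means mean Tm shift, scaled 0 neutral to 100 positive control, at about 1.3% or above, every replicate too, limit read from the data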
# Target sequence (Q9HCT0 whole entry, looked up): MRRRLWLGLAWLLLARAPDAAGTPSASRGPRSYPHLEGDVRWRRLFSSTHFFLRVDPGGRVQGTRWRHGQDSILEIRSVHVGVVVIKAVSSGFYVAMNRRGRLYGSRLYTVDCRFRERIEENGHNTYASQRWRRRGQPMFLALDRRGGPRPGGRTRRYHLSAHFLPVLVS
# E-sel inducer – induces E-selectin expression in human endothelial cells; AID 686992; activation, % at 7.58 µM; 0.37% of 260,000 active; P16581; HUVEC E-selectin immunofluorescence imaging; normalized: neutral wells 0, TNF-alpha wells 100;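 active means mean E-selectin-positive cell signal at least 10% of the positive control, reached in at least 60% of replicates, without over 20% cell loss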
#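 Material: HUVEC primary endothelial cells; Amount: 3,000 cells per well; Dosing: single concentration; Medium: EGM-2 growth medium on 0.1% gelatin-coated wells; Read-out basis: percent E-selectin-positive cells; Signal: immunofluorescence imaging; Control set: TNF-alpha, DMSO.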
# CFTR F508del cor – correctors of CFTR F508del function in bronchial epithelial cells | CFBE cells, YFP halide quenching; stimulated with forskolin plus potentiator P3; % fluorescence drop versus neutral controls | activity (quench increase), % at 7.58 µM | 0.36% of 350,000 active | AID 720511;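 active means mean added fluorescence quench of at least 8% versus neutral control, with both replicates also reaching 8%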;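 further: cells transiently co-express mutant CFTR-F508del with the halide-sensitive YFP; corrector assay measuring rescue of mutant channel to the surface after 24 h compound exposure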
# S100A4 inh HTS – blocks human S100A4 binding to myosin IIA peptide | P26447 | S100A4/TAMRA-MyoIIA peptide fluorescence polarization | inhibition, % at 10.7 µM | 0.14% of 360,000 active;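 active means mean inhibition of at least 70% across replicates, with every replicate also reaching that level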
# Target sequence (P26447 whole entry, looked up): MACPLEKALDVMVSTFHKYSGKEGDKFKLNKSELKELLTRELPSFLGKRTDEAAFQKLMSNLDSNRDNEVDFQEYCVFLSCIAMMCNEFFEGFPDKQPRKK
#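 assay system = human S100A4 monomer with TAMRA-labelled myosin IIA peptide | also added = labelled myosin peptide probe, 5 nM | incubation = 5 min between mix addition and reading | control set = DMSO and TFP controls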
# Env fusion inh – inhibitors of HIV Env-mediated cell fusion; inhibition, % at 12.3 µM; 1.1% of 360,000 active; HeLa-JRFL Env/CEM21 cell fusion, luciferase;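 active means mean replicate inhibition score of at least 50 and every replicate individually at or above 50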
# A number is an active result; – = inactive; ? = inconclusive; · = not tested or not shown; + = active, no number; ! = not confirmed by another sample; [ ] = dose if it differs, or a comment.
SMILES,FGF22 binding,E-sel inducer,CFTR F508del cor,S100A4 inh HTS,Env fusion inh
O=c1[nH]c(CN2CCc3ccccc3C2)nc2ccccc12,·,·,·,·,–
Nc1cc(-c2ccccc2)nn1S(=O)(=O)c1ccc(F)cc1,–,–,–,–,79
O=C(C[C@@H]1C[C@@H]2c3cc(NC(=O)c4ccc5c(c4)OCO5)ccc3O[C@@H]2[C@@H](CO)O1)NCc1ccc(Oc2ccccc2)cc1,–,–,–,–,70.7[16.7 µM]
COC(=O)C1=C(C)N(Cc2ccc(F)cc2)C(=S)NC1c1ccc(Cl)cc1 (stereo not given),–,–,–,–,58.8
CSc1nc2nc3c(cc2c(=O)n1-c1ccccc1)COC(C)(C)C3,43,–,–,–,–
Cc1cc(C(=O)CCl)c(C)n1Cc1ccco1,43,–,–,–,–
CCOc1ccc(C(=O)N2CCN(c3cnn(-c4ccccc4)c(=O)c3Cl)CC2)cc1,44,·,–,–,–
COCC(=O)N(C)C[C@H]1Oc2cc(-c3ccc(OC)cc3)ccc2S(=O)(=O)N([C@H](C)CO)C[C@@H]1C,–,–,–,–,–
CC(C)NC(=O)N(C)C[C@@H]1Oc2ccc(NC(=O)CCN3CCOCC3)cc2C(=O)N([C@H](C)CO)C[C@@H]1C,–,–,–,–,–
CCCNC(=O)Nc1ccc2c(c1)C(=O)N(C)C[C@H](OC)[C@@H](C)CN(Cc1ccccc1)[C@@H](C)CO2,·,–,–,·,·
CCOc1ccc(CN(C)CC(=O)Nc2cc(OC)c([N+](=O)[O-])cc2C)cc1,–,–,–,–,–
O=C(Nc1ccc(OCC(F)(F)C(F)F)cc1)c1ccncc1,–,–,–,–,?
CO[C@H]1CN(C)C(=O)c2cc(NC(=O)C3CC3)ccc2OC[C@@H](C)N(Cc2nccs2)C[C@H]1C,–,–,–,–,·
C[C@H]1CN([C@@H](C)CO)S(=O)(=O)c2ccc(-c3cccc(F)c3)cc2O[C@H]1CN(C)S(=O)(=O)c1ccc(F)cc1,–,–,–,–,–
O=C(/C=C\c1ccco1)c1ccc(NC(=O)c2ccco2)cc1,43,·,–,–,–
Cc1ccccc1-c1ccc([C@@H]2[C@H]3CN(C(=O)Cc4ccccn4)CC(=O)N3[C@H]2CO)cc1,–,–,–,–,·
C[C@H](CO)N1C[C@H](C)[C@H](CN(C)C(=O)Nc2ccccc2F)Oc2ncc(C#CCN(C)C)cc2C1=O,–,–,–,–,·
C[C@H]1CN([C@@H](C)CO)S(=O)(=O)c2ccc(C#Cc3ccccc3F)cc2O[C@H]1CN(C)C(=O)c1ccc2c(c1)OCO2,–,–,9.6,–,–
CO[C@@H]1CN(C)C(=O)c2cc(NS(=O)(=O)c3cn(C)cn3)ccc2OC[C@@H](C)N(Cc2cccc(F)c2)C[C@H]1C,–,–,–,–,·
CCOc1ccc(-c2nnc3ccc(SCC(=O)Nc4nc5ccccc5s4)nn23)cc1,6.6,–,·,–,–
ClCc1csc(-c2ccccc2Cl)n1,43,–,–,–,–
COc1ccc2c3c(n(C)c2c1)[C@H](CO)N(S(C)(=O)=O)CC31CCN(C(=O)C2CCC2)CC1,–,–,–,–,·
CCCCN1C(=O)C(O)(c2ccccc2)c2cc(Br)ccc21 (stereo not given),–,·,–,–,85
[O-]/C(=C(\C(=S)NCc1ccccc1)[n+]1ccccc1)c1ccc(Cl)s1,43,·,–,–,–
Cc1cccc(C(C)C)c1NC(=O)c1ccc(CN(c2ccccc2)S(=O)(=O)c2ccccc2)cc1,·,–,·,·,60
SMILES,FGF22 binding,E-sel inducer,CFTR F508del cor,S100A4 inh HTS,Env fusion inh
Cc1ccc(S(=O)(=O)Nc2ccc3c(c2)CC(=O)N([C@H](C)CO)C[C@@H](C)[C@H](CN(C)C(=O)Nc2ccc(C(F)(F)F)cc2)O3)cc1,–,–,–,–,–
O=C(Nc1cccc(F)c1)N1CCCCN2[C@H](CO)[C@@H](c3ccc(C#Cc4ccccc4)cc3)[C@@H]2C1,–,–,–,–,·
CCN(C[C@H]1N[C@@](CC)(C(=O)OC)[C@H]2C(=O)N(Cc3ccccc3)C(=O)[C@@H]12)C(=O)c1ccc(F)cc1,–,·,–,–,56
COc1ccc2[nH]c(C)c(CCNC(=S)Nc3cc(C)ccc3C)c2c1,–,–,–,–,–
CCN1[C@@H]2Cn3c(ccc(-c4cccnc4)c3=O)[C@H]1[C@@H](C(=O)NC1CCCC1)[C@@H]2CO,·,–,–,–,·
Cc1noc(C)c1NC(=O)Nc1ccc2c(c1)CC(=O)N([C@@H](C)CO)C[C@H](C)[C@@H](CN(C)C(=O)NC(C)C)O2,–,–,–,·,–
CC(C)CC#Cc1ccc2c(c1)O[C@@H](CN(C)S(=O)(=O)c1ccc(F)cc1)[C@@H](C)CN([C@@H](C)CO)S2(=O)=O,·,–,–,·,–
Cc1ccccc1S(=O)(=O)N1C[C@@H](O)COC[C@@H]2O[C@@H](CC(=O)NCc3ccccc3Cl)CC[C@H]21,–,–,–,–,–
C=CCNC(=S)NC(CC(=O)OC)c1ccc2c(c1)OCO2 (stereo not given),42.9,–,–,–,–
CCCNC(=O)c1ccc2c(=O)c(O)c(C)[nH]c2c1,–,–,–,–,–
COCc1cc(SC2CCCCC2)nc(C)n1,43,·,–,–,–
CCNC(=O)[C@@H]1[C@@H](CO)[C@@H]2Cn3c(ccc(/C=C/c4ccccc4)c3=O)[C@H]1N2CC,–,–,–,–,·
C[C@H](CO)N1C[C@H](C)[C@H](CN(C)S(=O)(=O)c2ccccc2)Oc2ccc(NC(=O)Nc3ccc(F)cc3)cc2CC1=O,–,40.7,–,–,–
Cc1cc(C(=O)NN=C2CCCC2)c2ccccc2n1,–,·,–,–,·
CCNC(=O)C[C@H]1CC[C@@H](NS(=O)(=O)c2ccc(F)cc2)[C@@H](CO)O1,–,–,–,–,–
C[C@H]1CN([C@@H](C)CO)C(=O)c2cc(N(C)C)ccc2O[C@H]1CN(C)S(=O)(=O)c1cn(C)cn1,–,415.2,–,–,–
O=C(Nc1nc2ccccc2[nH]1)c1ccc(F)cc1,–,·,–,–,·
CCc1n[nH]c(=S)n1/N=C/c1cc(Br)c(OC)cc1OC,·,·,·,·,–
C/C(=N\Nc1ncnc2sc(C)c(C)c12)c1ccccn1,–,·,21.4,–,–
C[C@H]1CN([C@@H](C)CO)C(=O)c2cc(NC(=O)Nc3ccc(C(F)(F)F)cc3)ccc2O[C@H]1CN(C)S(=O)(=O)c1ccccc1,–,–,–,–,?
CCN(CC)CCCNc1nc2ccccc2c2nc(-c3ccncc3)nn12,–,–,15,–,–
CN1CCN(S(=O)(=O)c2cccc(C(=O)Nc3cc(Cl)ccc3N3CCOCC3)c2)CC1,–,·,–,–,–
CN(C)CC#Cc1cccc(-c2nc(C(=O)N[C@@H]3CCN(Cc4ccccc4)C3)cc3c2[C@H](CCO)N(S(=O)C(C)(C)C)C3)c1 (stereo not given in full),–,·,–,–,·
O=C(C[n+]1ccccc1)c1ccc(-c2ccccc2)cc1,–,–,–,–,–

# Source: PubChem BioAssay (Broad Institute)
